Compound activity from PubChem.
STAT1 inh = reduces IFN-gamma driven STAT1 reporter signal; 0.35% of 200,000 active; NIH 3T3 STAT1-luciferase reporter, luminescence; inhibition, % at 5.5 µM;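 active = inhibition above a set limit, the mean inhibition across all tested compounds plus 3 SD, cut at about 34% in these data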;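 note: 0% = IFN-gamma with DMSO and 100% = IFN-gamma with 300 µM nifuroxazide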
STAT3 blocker = reduces IL-6 driven STAT3 reporter signal. U3A cells, IL-6 STAT3-luciferase reporter, luminescence; host cell line lacks STAT1. 0.89% of 190,000 active. inhibition, % at 5.5 µM;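 active = inhibition above the mean inhibition across all screened compounds plus 3 SD, cut at about 44% in these data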;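 note: 0% = DMSO only wells and 100% = 100 µM nifuroxazide control wells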
STAT3 act = increases IL-6 driven STAT3 reporter signal. U3A cells, IL-6 STAT3-luciferase reporter, luminescence; 100% = signal with IL-6 EC80 alone. activation (% of control), % at 5.6 µM. 0.91% of 190,000 active. AID 871;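 active = activation above the screen-wide mean of compound activation plus 3 SD, cut at about 130% in these data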;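 note: 0% = background luminescence of wells with medium and substrate only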
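Detection: reporter luminescence signal / Assay system: STAT1-lacking human U3A cells, STAT3 luciferase reporter / Incubation: compound pre-incubation 1 h before IL-6, then 6 h stimulation at 37 °C / Control set: IL-6-only high control / Read-out: % activation relative to IL-6 control / Probe or stimulus: Interleukin-6, 33 ng/mL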
NF-kB expr up = NF-kB expression increase, human neuronal cells; NF-kB reporter expression; hits give high values; fold change at 12.5 µM; 1.6% of 190,000 active; AID 1239; in the data active = fold change above about 3.3
APP 5'UTR act = activates APP 5'UTR luciferase reporter. activation, % at 2 µM. SH-SY5Y APP 5'UTR luciferase reporter, luminescence; zero percent = DMSO vehicle wells. 1% of 190,000 active;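 active = activation above a set limit, based on mean plus 3 SD of controls, cut at about 140% in these data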
STAT1 act = activators of IFN-gamma induced STAT1 signaling | NIH 3T3 STAT1-luciferase reporter, luminescence; 100% = IFN-gamma alone, no compound | activation (% of control), % at 5.5 µM | 2.6% of 200,000 active;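 active = activation above the screen-wide mean activation plus 3 SD, cut at about 130% in these data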;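 note: raw ratio to IFN-gamma control signal so 100% means no change and 0% no light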
STAT1 act conf = confirmation of STAT1 signaling activators | shares compounds with STAT1 act | NIH 3T3 STAT1-luciferase reporter, IFN-gamma potentiation, luminescence; 100% = IFN-gamma EC80 alone, no compound | activation (% of control), % at 5.7 µM | 97% of 1,200 active | AID 1262;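 active = activation above a set limit carried over from the earlier primary STAT1 screen, cut at about 140% in these data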;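 note: simple ratio to median IFN-gamma plus DMSO wells so 0% means no light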
NFkB act = activates NF-kappaB, counter-screen to STAT1 activators | shares compounds with STAT1 act | HEK293T NF-kB luciferase reporter, TNF-alpha stimulated, luminescence; 100% = TNF-alpha with vehicle only | activation (% of control), % at 5.7 µM | 43% of 1,200 active | AID 1306;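 active = activation above the mean of solvent-only control wells plus 3 SD, set per campaign, cut at about 130% in these data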;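 note: TNF-alpha given at a submaximal dose yielding about 80% of full reporter signal; values are well signal over median control so 100% means no change and 0% no light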
STAT3 act STAT1c = counter-screen for STAT1 activators: human STAT3 activation. activation (% of control), % at 5.7 µM. AID 1316. 46% of 1,200 active. shares compounds with STAT1 act. U3A cells STAT3-luciferase reporter, IL-6, luminescence; cells lack STAT1; 100 = IL-6 alone, no compound effect;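 active = activation above the solvent-only control well mean plus 3 SD, set per plate batch, cut at about 110% in these data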;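 note: 0% = no luminescence and 100% = median IL-6 plus DMSO wells; higher means more STAT3 reporter activation so hits are non-selective activators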
Starred values were filed as active, the others as inactive; · = no result given. Only some compounds are listed: those with a hit (about 4.9% of all), similar ones and a draw of the others.

SMILES | STAT1 inh | STAT3 blocker | STAT3 act | NF-kB expr up | APP 5'UTR act | STAT1 act | STAT1 act conf | NFkB act | STAT3 act STAT1c
COc1ccc(Oc2nccc(-c3ccc(F)cc3)c2C#N)cc1 | -21 | 4 | 98 | 1.1 | 3 | 119 | · | · | ·
CC(=O)c1ccc(NC(=O)c2noc3c2CCCCC3)cc1 | -55 | 16 | 90 | 5* | 161* | 151* | 223* | 129 | 102
CCCc1noc(-c2cccc([N+](=O)[O-])c2)n1 | -13 | 7 | 99 | 1.4 | 13 | 110 | · | · | ·
Cc1cccc(C(=O)n2c(=S)nc3ccccn32)c1 | -100 | -3 | 109 | 4.4* | 122 | 192* | 430* | 185* | 127*
COC(=O)c1ccc(COc2ccccc2/C=C(\C#N)C(=O)Nc2ccc(C)cc2)cc1 | -57 | -5 | 105 | 1.1 | 19 | 151* | 195* | 135* | 106
Oc1sc(C=Nc2ccccc2)c2ccccc12 | -74 | -31 | 128 | 8.1* | 153* | 166* | 209* | 141* | 108
O=C(CCc1ccccc1)Nc1cc2c(cc1Cl)OCCO2 | -62 | -19 | 117 | 2.5 | 82 | 158* | 181* | 139* | 115*
COc1ccc2c(C)nc(Nc3nc(C)c(C)c(=O)[nH]3)nc2c1 | -112 | -31 | 127 | 1.9 | 2 | 200* | 174* | 128 | 111*
Cc1cc(C(=O)CN2C(=O)NC3(CCCCC3C)C2=O)c(C)n1Cc1cccs1 (stereo not drawn) | -61 | -20 | 114 | 1.4 | 77 | 155* | 175* | 133 | 125*
Cc1ccc(/C=C/C(=O)c2nc3ccccc3[nH]2)cc1 | -12 | 14 | 95 | 1.6 | -2 | 110 | · | · | ·
Fc1ccc(C2c3[nH]c4ccccc4c3CCN2Cc2cccn2-c2ncccn2)cc1 (stereo not drawn) | 10 | -1 | 102 | 1.4 | 17 | 89 | · | · | ·
Cc1ccc2nc3sc(C(=O)Nc4c(C)[nH]c(=O)[nH]c4=O)c(N)c3cc2c1 | 7 | 5 | 95 | 0.73 | 16 | 94 | · | · | ·
CCOC(=O)/C(C#N)=C\C=C1C=CN(C)C=C1 | -59 | -2 | 105 | 3.1 | 74 | 154* | 162* | 123 | 115*
COc1ccc2oc(=O)c(-c3cn4ccc(C)cc4n3)cc2c1 | -24 | 16 | 89 | 1.3 | 41 | 120 | · | · | ·
Cc1nn(-c2ccccc2)c(C)c1/C=N/Nc1nc2ccccc2[nH]1 | -116 | 17 | 88 | 2.9 | 154* | 204* | 289* | 124 | 108
Nc1ccc2nc(CCc3ccccc3)[nH]c2c1 | -17 | -8 | 105 | 1 | 23 | 116 | · | · | ·
CCOC(=O)C1(CCOc2ccccc2)CCN(Cc2cccc3nonc23)CC1 | 8 | -1 | 102 | 0.93 | -2 | 92 | · | · | ·
Cc1cc(N2CCN(C)CC2)ccc1NC(=O)c1c2c(nc3ccccc13)CCN(Cc1ccccc1)C2 | -70 | 0 | 107 | 1.3 | -13 | 166* | 118 | 110 | 115*
Cc1ccc(C)c(/C=C(\C(=O)O)c2ccc(S(=O)(=O)N3CCCCC3)s2)c1 | 4 | -2 | 106 | 1.1 | -8 | 94 | · | · | ·
O=C1CCC([N+](=O)[O-])C(c2cc3c(cc2Cl)OCO3)N1 (stereo not drawn) | 4 | 13 | 92 | 1 | 9 | 95 | · | · | ·
O=C(c1cccs1)C1CCCN(Cc2nc(Cc3ccccc3F)no2)C1 (stereo not drawn) | 11 | 17 | 89 | · | 14 | 89 | · | · | ·
C(=N\Nc1ccccc1)/c1ccc(N2CCOCC2)cc1 | -23 | 19 | 89 | 1.4 | 106 | 121 | · | · | ·
Cn1c(N)c(C(=O)Nc2ccc3ccccc3c2)sc1=S | -79 | 5 | 100 | 1.5 | 143* | 172* | 204* | 132 | 107
Cc1cccn2c1nc(=S)n2C(=O)c1ccco1 | -120 | -10 | 112 | 1 | 147* | 208* | 256* | 176* | 135*
COc1ccc(Nc2nc(-c3cccs3)cs2)c(OC)c1 | -70 | -8 | 110 | 7* | 59 | 164* | 216* | 139* | 118*
SMILES | STAT1 inh | STAT3 blocker | STAT3 act | NF-kB expr up | APP 5'UTR act | STAT1 act | STAT1 act conf | NFkB act | STAT3 act STAT1c
O=C(Nc1ccccc1NC(=O)NC1CCCCC1)NC1CCCCC1 | 2 | 7 | 98 | 1.7 | 7 | 99 | · | · | ·
c1ccc(CSc2nnc(-c3cccs3)o2)cc1 | -64 | 10 | 93 | 4.6* | 106 | 158* | 179* | 132 | 116*
COc1ccc(CCn2c(C)cc(C(=O)CSc3nc(N)cc(=O)[nH]3)c2C)cc1 | 14 | 41 | 69 | 0.39 | -12 | 88 | · | · | ·
Cc1cccc(Nc2nc(-c3ccccn3)cs2)n1 | -90 | 13 | 92 | 5.6* | 210* | 191* | 271* | 139* | 110
Cc1nn(Cc2c(F)c(F)c(F)c(F)c2F)c(C)c1NC(=O)c1cccc(COc2ccc(Cl)cc2)c1 | -8 | -3 | 109 | 1.9 | 50 | 108 | · | · | ·
O=C(O)c1cn(Cc2ccccc2)nc1-c1cccnc1 | -1 | 2 | 100 | 0.89 | 36 | 100 | · | · | ·
Cc1[nH]c2c(C)cccc2c1CC(=O)O | 0 | 5 | 103 | 1.1 | -12 | 98 | · | · | ·
CCCCNC(=S)N/N=C1\C(=O)c2cccc3cccc1c23 | 3 | 24 | 85 | 1 | 8 | 97 | · | · | ·
Cn1nnc2cc(C(=O)Nc3ccc4ccccc4c3)ccc21 | -61 | 31 | 76 | 4.3* | 130 | 154* | 242* | 138* | 98
Cc1csc(NC(=O)c2ccc(C)c([N+](=O)[O-])c2)n1 | -95 | 26 | 77 | 5.6* | 172* | 184* | 236* | 112 | 96
N/C(=N\OC(=O)c1cccc([N+](=O)[O-])c1)c1cccnc1 | -25 | 2 | 100 | 1.5 | -10 | 122 | · | · | ·
COC(=O)c1sccc1NC(=O)Cc1ccc(Br)cc1 | 0 | 6 | 95 | 1.1 | -2 | 100 | · | · | ·
COCCNC(=O)C(c1ccc(C)o1)N(C(=O)Cn1nnc2ccccc21)c1ccccc1 (stereo not drawn) | -9 | 6 | 97 | 1 | -19 | 106 | · | · | ·
CCCCOC(=O)Nc1nc2ccccc2s1 | -58 | 28 | 79 | 5.4* | 12 | 153* | 213* | 133 | 105
Cn1c(N)c(C(=O)COC(=O)c2cc(C3CC3)nc3ccccc23)c(=O)n(Cc2ccccc2)c1=O | -8 | 1 | 97 | 1.2 | -2 | 107 | · | · | ·
